Measurements pooled from the literature.
Protocols differ between the studies behind these lines.
Observed: enzyme activity
ABL1: Tyrosine-protein kinase ABL1 (ABL1, Homo sapiens, UniProt P00519)
ABL1 Q252H: Tyrosine-protein kinase ABL1 (ABL1, Homo sapiens, UniProt P00519, Q252H)

| Compound | target | test | setting | remaining activity |
| --- | --- | --- | --- | --- |
| CC(C)(C)c1nc2c(s1)c1nc(N)ncc1c1ccc(NS(=O)(=O)c3c(F)cccc3F)c(F)c12 | ABL1 | inhibitor, radiometric | 1 µM | 93% |
| CC(C)(O)[C@H]1CC[C@H](Nc2ccc3ncc(-c4cccc(C(F)(F)F)c4)n3n2)CC1 | ABL1 | inhibitor | 1 µM | 69.8% |
| Cc1sc(C(=O)NC2COC2)cc1-n1cc(NC(=O)Nc2c(F)cccc2Cl)cn1 | ABL1 | inhibitor | 10 µM | 102% |
| Cc1[nH]c(/C=C2\C(=O)Nc3ccc(F)cc32)c(C)c1C(=O)N[C@H]1CCN(C(=O)N(C)C)C1 | ABL1 | inhibitor | 1 µM | 107% |
| CCCOc1ccc(OC)c(F)c1C(=O)c1ccc(C(=O)N[C@@H]2CNC[C@H]2NC(=O)c2ccc3[nH]ncc3c2)cc1 | ABL1 | inhibitor | 10 µM | 80% |
| Cc1ccc(NC(=O)c2ccc(C)c(C(F)(F)F)c2)cc1C#Cc1nn(C2CCC(O)CC2)c2ncnc(N)c12 (stereo not drawn) | ABL1 Q252H | – | 10 µM | 2% |
| Cc1cnc(NC2CCOCC2)nc1-n1cnc(C(=O)NC(CN)c2cc(F)cc(Cl)c2)c1 (stereo not drawn) | ABL1 Q252H | inhibitor, radiometric | 1 µM | 91% |
| CCN(CC)c1ccc(C2=NNC(=O)CC2C)cc1[N+](=O)[O-] (stereo not drawn) | ABL1 | inhibitor | 10 µM | 87% |
| COc1cc(Nc2cnc(C#N)c(O[C@H](C)CN(C)C)n2)ncc1-c1cnn(C)c1 | ABL1 | inhibitor, radiometric | 10 µM | 58% |
